ChEMBL document CHEMBL4138284, “Biomimetic Stereoselective Sulfa-Michael Addition Leads to Platensimycin and Platencin Sulfur Analogues against Methicillin-Resistant Staphylococcus aureus” (J Nat Prod, 2018)
Values after ≈ are worked out from the molar mass of the structure shown.

Tests used:
Format in all cases: functional
[1] = system: Staphylococcus aureus; assay: Antibacterial activity against methicillin-resistant Staphylococcus aureus isolate 11 incubated overnight by agar dilution method
Method in brief: (§1)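 MIC by agar dilution. Strains were grown overnight in LB broth and diluted, then about 10^4 CFU (2 μL spots) were spotted onto LB agar plates containing test compound at 0.5 to 8 μg mL−1 agar. Plates were incubated overnight at 37 °C and inspected for growth. Clinical MSSA and MRSA isolates came from local hospitals.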

[2] = system: Staphylococcus aureus; assay: Antibacterial activity against Staphylococcus aureus ATCC 29213 incubated overnight by agar dilution method; method in brief: as §1
[3] = system: Staphylococcus aureus; assay: Antibacterial activity against methicillin-sensitive Staphylococcus aureus isolate 1 incubated overnight by agar dilution method; method in brief: as §1
[4] = system: Staphylococcus aureus; assay: Antibacterial activity against methicillin-sensitive Staphylococcus aureus isolate 2 incubated overnight by agar dilution method; method in brief: as §1
[5] = system: Staphylococcus aureus; assay: Antibacterial activity against methicillin-sensitive Staphylococcus aureus isolate 3 incubated overnight by agar dilution method; method in brief: as §1
[6] = system: Staphylococcus aureus; assay: Antibacterial activity against methicillin-sensitive Staphylococcus aureus isolate 4 incubated overnight by agar dilution method; method in brief: as §1
[7] = system: Staphylococcus aureus; assay: Antibacterial activity against methicillin-resistant Staphylococcus aureus isolate 5 incubated overnight by agar dilution method; method in brief: as §1
[8] = system: Staphylococcus aureus; assay: Antibacterial activity against methicillin-resistant Staphylococcus aureus isolate 6 incubated overnight by agar dilution method; method in brief: as §1
[9] = system: Staphylococcus aureus; assay: Antibacterial activity against methicillin-resistant Staphylococcus aureus isolate 7 incubated overnight by agar dilution method; method in brief: as §1
[10] = system: Staphylococcus aureus; assay: Antibacterial activity against methicillin-resistant Staphylococcus aureus isolate 8 incubated overnight by agar dilution method; method in brief: as §1
[11] = system: Staphylococcus aureus; assay: Antibacterial activity against methicillin-resistant Staphylococcus aureus isolate 9 incubated overnight by agar dilution method; method in brief: as §1
[12] = system: Staphylococcus aureus; assay: Antibacterial activity against methicillin-resistant Staphylococcus aureus isolate 10 incubated overnight by agar dilution method; method in brief: as §1

Row | SMILES | MIC [1] | MIC [2] | MIC [3] | MIC [4] | MIC [5] | MIC [6] | MIC [7] | MIC [8] | MIC [9] | MIC [10] | MIC [11] | MIC [12]
1 | C[C@]12C[C@]34C[C@@H]1C[C@H](O2)[C@H]3[C@](C)(CCC(=O)Nc1c(O)ccc(C(=O)O)c1O)C(=O)C[C@@H]4SC(=O)c1ccc(Cl)cc1 | 2 µg/mL (≈ 3.26 µM) | 1 µg/mL (≈ 1.63 µM) | 1 µg/mL (≈ 1.63 µM) | 1 µg/mL (≈ 1.63 µM) | 1 µg/mL (≈ 1.63 µM) | 1 µg/mL (≈ 1.63 µM) | 1 µg/mL (≈ 1.63 µM) | 1 µg/mL (≈ 1.63 µM) | 1 µg/mL (≈ 1.63 µM) | 1 µg/mL (≈ 1.63 µM) | 1 µg/mL (≈ 1.63 µM) | 1 µg/mL (≈ 1.63 µM)
2 | Cc1ccc(S[C@H]2CC(=O)[C@@](C)(CCC(=O)Nc3c(O)ccc(C(=O)O)c3O)[C@@H]3[C@@H]4C[C@H]5C[C@]23C[C@]5(C)O4)cc1 | 2 µg/mL (≈ 3.54 µM) | 4 µg/mL (≈ 7.07 µM) | 2 µg/mL (≈ 3.54 µM) | 2 µg/mL (≈ 3.54 µM) | 2 µg/mL (≈ 3.54 µM) | 2 µg/mL (≈ 3.54 µM) | 4 µg/mL (≈ 7.07 µM) | 2 µg/mL (≈ 3.54 µM) | 4 µg/mL (≈ 7.07 µM) | 2 µg/mL (≈ 3.54 µM) | 2 µg/mL (≈ 3.54 µM) | 2 µg/mL (≈ 3.54 µM)
3 | CC(=O)S[C@H]1CC(=O)[C@@](C)(CCC(=O)Nc2c(O)ccc(C(=O)O)c2O)[C@@H]2[C@@H]3C[C@H]4C[C@]12C[C@]4(C)O3 | 4 µg/mL (≈ 7.73 µM) | 2 µg/mL (≈ 3.86 µM) | 2 µg/mL (≈ 3.86 µM) | 2 µg/mL (≈ 3.86 µM) | 2 µg/mL (≈ 3.86 µM) | 2 µg/mL (≈ 3.86 µM) | 2 µg/mL (≈ 3.86 µM) | 2 µg/mL (≈ 3.86 µM) | 4 µg/mL (≈ 7.73 µM) | 2 µg/mL (≈ 3.86 µM) | 2 µg/mL (≈ 3.86 µM) | 2 µg/mL (≈ 3.86 µM)
4 | C[C@]12C[C@]34C[C@@H]1C[C@H](O2)[C@H]3[C@](C)(CCC(=O)Nc1c(O)ccc(C(=O)O)c1O)C(=O)C[C@@H]4SC(=O)c1ccc(C(F)(F)F)cc1 | 2 µg/mL (≈ 3.09 µM) | 1 µg/mL (≈ 1.54 µM) | 0.5 µg/mL (≈ 0.772 µM) | 1 µg/mL (≈ 1.54 µM) | 1 µg/mL (≈ 1.54 µM) | 1 µg/mL (≈ 1.54 µM) | 2 µg/mL (≈ 3.09 µM) | 1 µg/mL (≈ 1.54 µM) | 2 µg/mL (≈ 3.09 µM) | 1 µg/mL (≈ 1.54 µM) | 1 µg/mL (≈ 1.54 µM) | 1 µg/mL (≈ 1.54 µM)
5 | C[C@]12C[C@]34C[C@@H]1C[C@H](O2)[C@H]3[C@](C)(CCC(=O)Nc1c(O)ccc(C(=O)O)c1O)C(=O)C[C@@H]4SC(=O)c1ccc(Br)cc1 | 2 µg/mL (≈ 3.04 µM) | 1 µg/mL (≈ 1.52 µM) | 1 µg/mL (≈ 1.52 µM) | 1 µg/mL (≈ 1.52 µM) | 1 µg/mL (≈ 1.52 µM) | 1 µg/mL (≈ 1.52 µM) | 2 µg/mL (≈ 3.04 µM) | 1 µg/mL (≈ 1.52 µM) | 1 µg/mL (≈ 1.52 µM) | 1 µg/mL (≈ 1.52 µM) | 1 µg/mL (≈ 1.52 µM) | 1 µg/mL (≈ 1.52 µM)
6 | C[C@]12C[C@]34C[C@@H]1C[C@H](O2)[C@H]3[C@](C)(CCC(=O)Nc1c(O)ccc(C(=O)O)c1O)C(=O)C[C@@H]4SC(=O)c1ccccc1C(F)(F)F | 4 µg/mL (≈ 6.18 µM) | 2 µg/mL (≈ 3.09 µM) | 1 µg/mL (≈ 1.54 µM) | 1 µg/mL (≈ 1.54 µM) | 1 µg/mL (≈ 1.54 µM) | 1 µg/mL (≈ 1.54 µM) | 1 µg/mL (≈ 1.54 µM) | 1 µg/mL (≈ 1.54 µM) | 2 µg/mL (≈ 3.09 µM) | 1 µg/mL (≈ 1.54 µM) | 1 µg/mL (≈ 1.54 µM) | 1 µg/mL (≈ 1.54 µM)
7 | C[C@]12C[C@]34C[C@@H]1C[C@H](O2)[C@H]3[C@](C)(CCC(=O)Nc1c(O)ccc(C(=O)O)c1O)C(=O)C[C@@H]4SC(=O)c1ccc2ccccc2c1 | 4 µg/mL (≈ 6.35 µM) | 2 µg/mL (≈ 3.18 µM) | 1 µg/mL (≈ 1.59 µM) | 0.5 µg/mL (≈ 0.794 µM) | 0.5 µg/mL (≈ 0.794 µM) | 0.5 µg/mL (≈ 0.794 µM) | 2 µg/mL (≈ 3.18 µM) | 1 µg/mL (≈ 1.59 µM) | 4 µg/mL (≈ 6.35 µM) | 1 µg/mL (≈ 1.59 µM) | 1 µg/mL (≈ 1.59 µM) | 1 µg/mL (≈ 1.59 µM)
8 | C[C@]12C[C@]34C[C@@H]1C[C@H](O2)[C@H]3[C@](C)(CCC(=O)Nc1c(O)ccc(C(=O)O)c1O)C(=O)C[C@@H]4SC(=O)c1cccc(F)c1 | 2 µg/mL (≈ 3.35 µM) | 2 µg/mL (≈ 3.35 µM) | 1 µg/mL (≈ 1.67 µM) | 1 µg/mL (≈ 1.67 µM) | 1 µg/mL (≈ 1.67 µM) | 1 µg/mL (≈ 1.67 µM) | 1 µg/mL (≈ 1.67 µM) | 1 µg/mL (≈ 1.67 µM) | 2 µg/mL (≈ 3.35 µM) | 1 µg/mL (≈ 1.67 µM) | 1 µg/mL (≈ 1.67 µM) | 1 µg/mL (≈ 1.67 µM)
9 | C=C1C[C@@]23CCC1C[C@@H]2[C@](C)(CCC(=O)Nc1c(O)ccc(C(=O)O)c1O)C(=O)C[C@@H]3SC(=O)c1ccccc1 (single isomer, unassigned) | 2 µg/mL (≈ 3.55 µM) | 4 µg/mL (≈ 7.1 µM) | 1 µg/mL (≈ 1.77 µM) | 1 µg/mL (≈ 1.77 µM) | 1 µg/mL (≈ 1.77 µM) | 1 µg/mL (≈ 1.77 µM) | 2 µg/mL (≈ 3.55 µM) | 2 µg/mL (≈ 3.55 µM) | 4 µg/mL (≈ 7.1 µM) | 2 µg/mL (≈ 3.55 µM) | 2 µg/mL (≈ 3.55 µM) | 1 µg/mL (≈ 1.77 µM)
10 | C=C1C[C@@]23CCC1C[C@@H]2[C@](C)(CCC(=O)Nc1c(O)ccc(C(=O)O)c1O)C(=O)C[C@@H]3SC(=O)Cc1ccc(F)cc1 (single isomer, unassigned) | 4 µg/mL (≈ 6.71 µM) | 4 µg/mL (≈ 6.71 µM) | 1 µg/mL (≈ 1.68 µM) | 1 µg/mL (≈ 1.68 µM) | 1 µg/mL (≈ 1.68 µM) | 0.5 µg/mL (≈ 0.839 µM) | 2 µg/mL (≈ 3.36 µM) | 2 µg/mL (≈ 3.36 µM) | 4 µg/mL (≈ 6.71 µM) | 1 µg/mL (≈ 1.68 µM) | 1 µg/mL (≈ 1.68 µM) | 1 µg/mL (≈ 1.68 µM)
